MrgX1 allo act – positive allosteric modulators of MrgX1, primary screen, HEK293 cells, Fluo-4 calcium flux | Mas-related G-protein coupled receptor member X1 (Homo sapiens), Q96LB2 | FDSS; active compounds read high | B-score at 10 µM | actives 0.63% (n = 310,000);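 active = plate-corrected calcium response at least 3 library SD above typical, normal starting fluorescence, not activating the receptor alone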;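 note: compound read alongside a low EC10 to EC30 dose of BAM8-22 agonist; peak minus trough fluorescence over baseline measured at the second addition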
Target sequence (Q96LB2 whole entry, looked up): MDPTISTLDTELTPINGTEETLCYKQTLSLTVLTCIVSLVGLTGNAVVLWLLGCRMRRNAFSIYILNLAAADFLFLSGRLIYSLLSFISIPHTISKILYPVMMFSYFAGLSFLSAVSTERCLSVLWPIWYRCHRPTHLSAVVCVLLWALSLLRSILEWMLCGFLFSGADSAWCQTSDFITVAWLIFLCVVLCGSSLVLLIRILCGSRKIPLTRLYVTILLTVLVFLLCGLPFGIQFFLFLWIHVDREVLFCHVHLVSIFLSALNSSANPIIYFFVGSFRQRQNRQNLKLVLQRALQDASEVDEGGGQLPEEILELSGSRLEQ
RGS4 block – RGS4 inhibitors, primary screen, cell-based, HEK293 M3R inducible RGS4, calcium flux. Fluo-4 calcium flux; active compounds read high; triggered by carbachol at its EC20. B-score at 10 µM. actives 0.45% (n = 310,000). Regulator of G-protein signaling 4 (Homo sapiens), P49798;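 active = B-score, a plate-corrected calcium signal, over three deviations above library mean, with baseline fluorescence within five deviations of library mean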;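 note: RGS4 expression induced by doxycycline in cells with stable M3 receptor; B-score is computed from the integrated fluorescence ratio over baseline after carbachol; higher B-score means a larger calcium signal and so more RGS4 inhibition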
Target sequence (P49798 whole entry, looked up): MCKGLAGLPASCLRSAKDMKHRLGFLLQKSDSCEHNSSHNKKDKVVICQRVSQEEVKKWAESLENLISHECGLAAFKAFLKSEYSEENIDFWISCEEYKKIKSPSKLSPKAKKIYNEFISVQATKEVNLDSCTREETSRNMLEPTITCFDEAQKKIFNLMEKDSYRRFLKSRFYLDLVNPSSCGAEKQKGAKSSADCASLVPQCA
MrgX1 ag – agonists of human MrgX1 receptor, primary screen, HEK293 cells, Fluo-4 calcium flux; actives 0.44% (n = 310,000); Fluo-4 calcium fluorescence, agonist mode; active compounds read high; Mas-related G-protein coupled receptor member X1 (Homo sapiens), Q96LB2; B-score at 10 µM;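 active = calcium response B-score plate-corrected fluorescence ratio at least 3 library SD, with starting fluorescence B-score inside 5 SD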
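Material: MrgX1-expressing HEK293 cells / Dosing: compound as first of three additions / Incubation: overnight seeding, then 1 h dark dye loading / Signal: Fluo-4 NW calcium fluorescence / Evaluation: B-scored fluorescence response ratio / Benchmarks: positive and negative control wells on each plate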
RGS4 pot – RGS4 potentiators or activators, primary screen, cell-based, HEK293 M3R inducible RGS4, calcium flux. carbachol calcium flux Fluo4; active compounds read low. actives 0.92% (n = 310,000). AID 463111, 2010. B-score at 10 µM;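 active = B-score of the integrated calcium signal more than 4 SD below the library mean, with starting fluorescence not abnormally high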;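 note: negative B-score means reduced calcium response which marks RGS4 activation or potentiation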
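Reagent: ECmax carbachol challenge; Test system: M3R-expressing HEK293 line, RGS4 induced by doxycycline; Schedule: overnight RGS4 induction, 30 min dye load 37 °C, 20 min compound RT; Detection: calcium dye Fluo4 fluorescence; Read-out: Agonist-evoked peak-minus-minimum fluorescence over baseline, integrated ratio, B score.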
MrgX1 antag – antagonists of human MrgX1 receptor, primary screen, HEK293 cells, Fluo-4 calcium flux; Mas-related G-protein coupled receptor member X1 (Homo sapiens), Q96LB2; BAM8-22 antagonism; active compounds read low; B-score at 10 µM; actives 1.3% (n = 310,000); AID 588676, 2011;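 active = calcium-response B-score plate-corrected more than 3 library SD below zero, starting fluorescence within 5 deviations, no agonist response on first addition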;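 note: peak minus trough fluorescence over baseline after final BAM8-22 challenge near maximal dose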
Of the large screens only hits and unclear results are named; the others gave an inactive call. Most compounds without a hit are left out; they make up all but 3.5% or so of the library.

CSc1ccc(/C=C2\C(=N)N3N=C(CC(=O)N4CCCCC4)SC3=NC2=O)cc1	MrgX1 ag 38
Cc1ccc(S(=O)(=O)N[C@@H](C)C(=O)N2CCC(C(=O)N[C@@H](Cc3ccccc3)C(=O)O)CC2)cc1	none
CCCCn1c(SCC(=O)NCc2ccco2)nc2ccccc2c1=O	none
COc1ccc(/C=N/NC(=O)c2ccc3c(c2)OCCO3)cc1[N+](=O)[O-]	none
CCCN1CCc2c(sc(NC(=S)NC(=O)c3ccccc3)c2C#N)C1	MrgX1 ag 80
COc1ccc(N=c2ssnc2Cl)cc1	MrgX1 ag 27
COc1ccc(-c2nc3ccccc3nc2-c2ccc(OC)cc2)cc1	RGS4 pot -7
O=C(NCCCN1CCCC1)c1ccc2c(c1)N(Cc1ccccc1)CCS2	RGS4 pot -7.41
C#CCOCCOCCOCCNc1nc(N2CCN(C(=O)CCCCCCCCCCNC(=O)[C@H]([C@@H](C)CC)n3cc(CCCCCN)nn3)CC2)nc(N2CCN(C(=O)CCCCCCCCCCNC(=O)[C@@H]([C@H](C)CC)n3cc(CCCCCN)nn3)CC2)n1	MrgX1 ag 106 (no result: RGS4 block, RGS4 pot)
CCN(CC)c1ccc(/C=C2\C(=N)N3N=C(CC(=O)N4CCOCC4)SC3=NC2=O)cc1	MrgX1 ag 28.3
Cc1nc(N2CCCCC2)c2c(C)c(C(=O)Nc3ccc4c(c3)OCCO4)sc2n1	RGS4 pot -7
COc1ccc(S(=O)(=O)N2CCCC(C(=O)N3CCOCC3)C2)cc1OC (configuration not stated)	none
CC1CCc2c(sc3nc(C(C)(C)C)nc(N4CCN(C(=O)CCl)CC4)c23)C1 (configuration not stated)	RGS4 pot -7.6
O=C1/C(=C/c2cccc([N+](=O)[O-])c2)CCc2ccccc21	MrgX1 antag -5.8
CCOc1ccc(NC(=O)CCC(=O)N/N=C(\C)c2cccs2)cc1	none
CCCOc1ccc(C(=O)NNC(=S)NC(=O)CC)cc1	MrgX1 ag 51.3
CCCCNc1c(-c2cccc(-c3ccc(OC)cc3)c2)nc2ccc(C)cn12	RGS4 pot -7.8
O=C(Nc1ccc(N2CCN(Cc3ccccc3)CC2)cc1)c1ccco1	none
O=P(CCCCCCCCCP(=O)(c1ccccc1)c1ccccc1)(c1ccccc1)c1ccccc1	RGS4 pot -7.04
Cc1ccc(/C=C2\SC(N3CCCC3)=NC2=O)cc1	none
O=C(NCCN1CCN(c2ccc([N+](=O)[O-])cc2)CC1)NCc1ccccc1	none
O=C(NCc1ccco1)C1CC(=O)N(c2ccc(O)cc2)C1 (configuration not stated)	none
Nc1ncnc(Oc2cccc3cccnc23)c1[N+](=O)[O-]	MrgX1 antag -4.98
CCOC(=O)c1ccc(N=c2ssnc2Cl)cc1	none (no result: MrgX1 allo act, MrgX1 ag, MrgX1 antag)
Cc1ccc(C)n1-c1ccc(C(=O)N/N=C/c2ccncc2)cc1	MrgX1 allo act 10
O=C(N/N=C/c1ccc(O)cc1)c1csc2c1CCCC2	none
O=C(Cc1cn(Cc2cccc(Cl)c2)c2ccccc12)N1CCCCCC1	RGS4 pot -7.19
CCn1nc(C)c(/C=N/NC(=O)c2ccc3c(c2)c(C)c(C)n3Cc2ccccc2)c1C	RGS4 pot -8.32
COc1cc(OC)cc(-c2nnc(Sc3ccc(C=O)cc3[N+](=O)[O-])o2)c1	RGS4 block 7.2, MrgX1 antag -4.5
O=C(CN(C1CCCCC1)S(=O)(=O)c1ccccc1)N1CCCC1	none
Cc1cccc(C)c1NC(=S)Nc1ccc(Cl)c(Cl)c1	MrgX1 ag 32
CCN1C(=O)[C@@H]2Cc3c([nH]c4ccccc34)C(c3ccc(OC)cc3)N2C1=S (some centres not stated)	MrgX1 antag -4.5
OC(c1cc(-c2ccc(Cl)cc2)nc2ccccc12)C1CCCCN1 (configuration not stated)	none
CCc1cc(=O)oc2cc(C)cc(O)c12	none
C#CCOCCOCCOCCNc1nc(N2CCN(C(=O)CCCCCCCCCCNC(=O)[C@H](CCCN=C(N)N)n3cc(C[C@@H](C)CC)nn3)CC2)nc(N2CCN(C(=O)CCCCCCCCCCNC(=O)[C@@H]([C@H](C)CC)n3cc(CCCCCN)nn3)CC2)n1	MrgX1 ag 51 (no result: RGS4 block, RGS4 pot)
CCS(=O)(=O)C1=NN2C(=N)/C(=C\c3ccc(OC(=O)c4ccco4)c(Br)c3)C(=O)N=C2S1	MrgX1 ag 73
OCCNc1nc(Nc2cc(Cl)ccc2OC2CCCC2)nc(N2CCCC2)n1	none
CCN(CC)c1ccc(C=Nc2ccccc2)c(O)c1	none
Cc1c(NC(=O)Nc2ccc(Cl)cc2)c(=O)n(-c2ccccc2)n1C	MrgX1 antag -5.9
CC(=O)NC1C(Oc2cccc(C)c2)OC2COC(c3ccco3)OC2C1O (configuration not stated)	RGS4 pot -7.3
CCOC(=O)/C(=N/Nc1ccc(C)cc1)S(=O)(=O)c1ccc(Cl)cc1	RGS4 pot -8
CCS(=O)(=O)C1=NN2C(=N)/C(=C\c3ccc(OS(=O)(=O)c4ccccc4)cc3)C(=O)N=C2S1	MrgX1 allo act 7.2
Cn1cccc1/C=C1\CCC/C(=C\c2cccn2C)C1=O	MrgX1 ag 38
COc1ccc(C2NC(=O)NC(c3ccccc3)=C2c2nc3ccccc3s2)cc1 (configuration not stated)	none
CCC1=NN(C(=O)c2ccc([N+](=O)[O-])cc2)C(O)(c2ccccc2)C1 (configuration not stated)	MrgX1 allo act 13.9
Cc1nn(C)cc1S(=O)(=O)N1CCN(Cc2cccc(Cl)c2)CC1	none
Cc1ccc(/C=N/NC(=O)c2nc3nc(C)cc(C)n3n2)cc1	MrgX1 antag -4.7
O=C(Nc1cc(C(F)(F)F)ccc1N1CCOCC1)c1ccc(F)cc1	none
CCc1[nH]nc2c1C1(C(=O)N(Cc3ccccc3)c3ccccc31)C(C#N)=C(N)O2 (configuration not stated)	none
O=S(=O)(Nc1c(O)ccc2ccccc12)c1cccc2ccccc12	none
O=c1c2c(-c3ccc([N+](=O)[O-])cc3)ccnc2[nH]n1-c1ccccc1	none
CCc1ccc2[nH]c(C(=O)Nc3ccc(Br)c(C)n3)cc2c1	none (no result: MrgX1 allo act, MrgX1 ag, MrgX1 antag)
CC(C)(C)C(=O)c1no[n+]([O-])c1/C(=N/O)C(C)(C)C	MrgX1 ag 37.5
COc1ccc(-c2nnc(-c3cc4c(ccc5ccccc54)oc3=O)o2)cc1	RGS4 pot -9
Cc1cc(Cl)c2oc(C(=O)N(C)Cc3nccn3C)c(C)c2c1	none (no result: MrgX1 allo act, MrgX1 ag, MrgX1 antag)
CC1CCN(S(=O)(=O)c2ccc3ncn(CC(=O)N4CCN(C)CC4)c(=O)c3c2)CC1	none
O=C(CC(c1ccc(F)cc1)c1ccco1)Nc1nccs1 (configuration not stated)	none
COc1cc(OC)cc(C(C(=O)NCc2ccccc2)N(Cc2ccco2)C(=O)c2ccno2)c1 (configuration not stated)	none
COc1cccc(C(=O)Nc2nc(-c3ccncc3)cs2)c1	none
COc1ccccc1N1CCN(C(=O)CCc2nnc3ccc(N4CCCC4)nn23)CC1	none

High-throughput results from PubChem.
